According to paper PMC3705926 (Journal of ethnopharmacology, 2010):

Assays:
[1] = system: 2ERE-luciferase reporter (ER) in MCF-7 cells; assay: 2ERE-luciferase reporter gene assay in transiently transfected MCF-7 cells; type: cell-based, human; details: 1 μg/ml, 16 h
[2] = biological target: T1, 5-HT7 (Homo sapiens, UniProt P34969); assay: Serotonin 5-HT7 receptor radioligand binding; details: read-out: IC50, binding to serotonin receptor 5-HT7
[3] = biological target: T1, 5-HT7; assay: GTP shift experiment, [3H]LSD binding with or without 100 μM GTP
[4] = biological target: T2, 5-HT1A (Homo sapiens, UniProt P08908); assay: Serotonin 5-HT1A receptor radioligand binding; details: read-out: IC50, binding to serotonin receptor 5-HT1A
T2 sequence (P08908 1-422): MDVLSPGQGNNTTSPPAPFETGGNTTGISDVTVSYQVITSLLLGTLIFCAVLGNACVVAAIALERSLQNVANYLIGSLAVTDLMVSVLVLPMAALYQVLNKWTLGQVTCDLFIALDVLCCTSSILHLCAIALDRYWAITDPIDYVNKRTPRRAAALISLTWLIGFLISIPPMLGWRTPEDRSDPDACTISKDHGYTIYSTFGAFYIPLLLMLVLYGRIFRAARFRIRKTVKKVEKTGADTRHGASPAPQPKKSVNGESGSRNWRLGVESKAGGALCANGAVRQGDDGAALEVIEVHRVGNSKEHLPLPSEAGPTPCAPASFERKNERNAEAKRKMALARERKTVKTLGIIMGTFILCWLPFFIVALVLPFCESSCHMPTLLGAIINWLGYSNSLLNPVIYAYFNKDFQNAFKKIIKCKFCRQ
In short: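 Competition binding used Cos M6 cell membrane homogenate with [3H]5-CT (1.0 nM final) in 100 mM Tris-HCl, 1 mM EDTA, 1% ascorbic acid, pH 7.7, at 37°C for 30 min. Binding was stopped by rapid filtration and four ice-cold buffer washes, then counted by scintillation. IC50 came from non-linear curve fitting of at least triplicate determinations.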

[5] = [3H]-LSD displacement, absence of GTP, two-site fit

T1 sequence (P34969 whole entry): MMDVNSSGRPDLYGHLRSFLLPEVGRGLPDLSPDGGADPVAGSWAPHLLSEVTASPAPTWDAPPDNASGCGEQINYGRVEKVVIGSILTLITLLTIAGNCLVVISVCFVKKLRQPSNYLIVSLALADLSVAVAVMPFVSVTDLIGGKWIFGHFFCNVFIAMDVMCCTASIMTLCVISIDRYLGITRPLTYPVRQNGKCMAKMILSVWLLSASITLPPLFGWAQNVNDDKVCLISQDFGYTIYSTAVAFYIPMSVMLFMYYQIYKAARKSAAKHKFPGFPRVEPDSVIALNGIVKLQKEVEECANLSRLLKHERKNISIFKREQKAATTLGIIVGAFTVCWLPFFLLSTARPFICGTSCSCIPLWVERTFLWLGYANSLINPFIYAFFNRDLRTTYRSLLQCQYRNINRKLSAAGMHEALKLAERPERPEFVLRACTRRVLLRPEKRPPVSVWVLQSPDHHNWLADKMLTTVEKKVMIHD

| Substance | fold increase in luciferase activity [1] | IC50 [2] | IC50, high-affinity state [3, 5] | IC50, low affinity state [3, 5] | Ki, high-affinity state [3, 5] | Ki, low affinity state [3, 5] | agonist/antagonist character at the 5-HT7 receptor ([3]; from GTP shift of the binding curve) | IC50 after addition of GTP (monophasic, low-affinity state) ([3]; with 100 μM GTP) | Ki after addition of GTP ([3]; with 100 μM GTP) | IC50 [4] |
| --- | --- | --- | --- | --- | --- | --- | --- | --- | --- | --- |
| piperolide [Compound 3] | 8.4 fold | 34.7 µM | – | – | – | – | – | – | – | – |
| 5, 6-Z-fadyenolide [Compound 2] | 9.8 fold | 23.2 µM | – | – | – | – | – | – | – | – |
| 9, 10-methylenedioxy-5, 6-Z-fadyenolide [Compound 1] | not active | 8.3 µM | 0.014 µg/mL | 37.7 µg/mL | 0.00848 µg/mL | 0.0267 µg/mL | partial agonist | 11.5 µg/mL | 6880 µg/mL | 16.1 µM |
